Reference: ChEMBL document CHEMBL1926577, “Novel 1,3,4-heterodiazole analogues: synthesis and in-vitro antitumor activity” (2012)

What was measured:
Format in all cases: functional
UACC-62 = assay: Growth inhibition of human UACC62 cells at 10 uM after 48 hrs by coulter counter method; details: UACC-62, 48 h, read-out: GI
Outline: (§1)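 NCI 60-cell-line panel, single dose. Compound dissolved first in DMSO, then diluted in phosphate-buffered saline so that every final dilution held under 1% DMSO. Duplicate wells received cells at 6 × 10⁴ cells/ml. Controls held PBS/DMSO at the same dilution. Plates were incubated 48 h at 37 °C under 5% CO₂. Cells were then diluted 10-fold in saline and counted on a Coulter counter, with counts corrected for the dilution. Results are given as percent growth inhibition.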

MDA-MB-435 = assay: Growth inhibition of human MDA-MB-435 cells at 10 uM after 48 hrs by coulter counter method; details: MDA-MB-435, 48 h, read-out: GI; outline: as §1
UO-31 = assay: Growth inhibition of human UO31 cells at 10 uM after 48 hrs by coulter counter method; details: UO-31, 48 h, read-out: GI; outline: as §1
BT-549 = assay: Growth inhibition of human BT549 cells at 10 uM after 48 hrs by coulter counter method; details: BT-549, 48 h, read-out: GI; outline: as §1
NCI-H226 = assay: Growth inhibition of human NCI-H226 cells at 10 uM after 48 hrs by coulter counter method; details: NCI-H226, 48 h, read-out: GI; outline: as §1
HCT-116 = assay: Growth inhibition of human HCT116 cells at 10 uM after 48 hrs by coulter counter method; details: HCT-116, 48 h, read-out: GI; outline: as §1
HL-60(TB) = assay: Growth inhibition of human HL-60(TB) cells at 10 uM after 48 hrs by coulter counter method; details: HL-60, 48 h, read-out: GI
Outline: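 Single-dose screen on the NCI 60-line panel (leukemia subpanel). Compound is dissolved in DMSO and diluted in PBS, with final DMSO below 1%. Duplicate wells hold 6 × 10⁴ cells/ml at 37 °C, 5% CO₂, for 48 h. Cells are counted by Coulter counter after 10-fold saline dilution. Read-out is percent growth versus PBS/DMSO controls, expressed as % growth inhibition.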

SF-295 = assay: Growth inhibition of human SF295 cells at 10 uM after 48 hrs by coulter counter method; details: SF-295, 48 h, read-out: GI; outline: as §1
OVCAR-8 = assay: Growth inhibition of human OVCAR8 cells at 10 uM after 48 hrs by coulter counter method; details: OVCAR-8, 48 h, read-out: GI; outline: as §1
SNB-75 = assay: Growth inhibition of human SNB75 cells at 10 uM after 48 hrs by coulter counter method; details: SNB-75, 48 h, read-out: GI; outline: as §1
CCRF-CEM = assay: Growth inhibition of human CCRF-CEM cells at 10 uM after 48 hrs by coulter counter method; details: read-out: GI; outline: as §1
SK-MEL-5 = assay: Growth inhibition of human SK-MEL-5 cells at 10 uM after 48 hrs by coulter counter method; details: SK-MEL-5, 48 h, read-out: GI; outline: as §1
A498 = assay: Growth inhibition of human A498 cells at 10 uM after 48 hrs by coulter counter method; details: A498, 48 h, read-out: GI; outline: as §1
SR = assay: Growth inhibition of human SR cells at 10 uM after 48 hrs by coulter counter method; details: read-out: GI; outline: as §1
IGROV-1 = assay: Growth inhibition of human IGROV1 cells at 10 uM after 48 hrs by coulter counter method; details: IGROV-1, 48 h, read-out: GI; outline: as §1
NCI-H322M = assay: Growth inhibition of human NCI-H322M cells at 10 uM after 48 hrs by coulter counter method; details: read-out: GI; outline: as §1
KM12 = assay: Growth inhibition of human KM12 cells at 10 uM after 48 hrs by coulter counter method; details: KM12, 48 h, read-out: GI; outline: as §1
LOX IMVI = assay: Growth inhibition of human LOXIMVI cells at 10 uM after 48 hrs by coulter counter method; details: read-out: GI; outline: as §1
EKVX = assay: Growth inhibition of human EKVX cells at 10 uM after 48 hrs by coulter counter method; details: read-out: GI; outline: as §1
CAKI-1 = assay: Growth inhibition of human Caki1 cells at 10 uM after 48 hrs by coulter counter method; details: CAKI-1, 48 h, read-out: GI; outline: as §1
MDA-MB-468 = assay: Growth inhibition of human MDA-MB-468 cells at 10 uM after 48 hrs by coulter counter method; details: MDA-MB-468, 48 h, read-out: GI; outline: as §1
Malme-3M = assay: Growth inhibition of human MALME-3M cells at 10 uM after 48 hrs by coulter counter method; details: read-out: GI; outline: as §1
RPMI-8226 = assay: Growth inhibition of human RPMI8226 cells at 10 uM after 48 hrs by coulter counter method; details: RPMI-8226, 48 h, read-out: GI; outline: as §1
SNB-19 = assay: Growth inhibition of human SNB19 cells at 10 uM after 48 hrs by coulter counter method; details: SNB-19, 48 h, read-out: GI; outline: as §1
T47D = assay: Growth inhibition of human T47D cells at 10 uM after 48 hrs by coulter counter method; details: read-out: GI; outline: as §1
MCF7 = assay: Growth inhibition of human MCF7 cells at 10 uM after 48 hrs by coulter counter method; details: MCF7, 48 h, read-out: GI; outline: as §1
ACHN = assay: Growth inhibition of human ACHN cells at 10 uM after 48 hrs by coulter counter method; details: read-out: GI; outline: as §1
U-251 = assay: Growth inhibition of human U251 cells at 10 uM after 48 hrs by coulter counter method; details: U-251, 48 h, read-out: GI; outline: as §1
A549 = assay: Growth inhibition of human A549 cells at 10 uM after 48 hrs by coulter counter method; details: A549, 48 h, read-out: GI; outline: as §1
M14 = assay: Growth inhibition of human M14 cells at 10 uM after 48 hrs by coulter counter method; details: M14, 48 h, read-out: GI; outline: as §1
K562 = assay: Growth inhibition of human K562 cells at 10 uM after 48 hrs by coulter counter method; details: K562, 48 h, read-out: GI; outline: as §1
PC-3 = assay: Growth inhibition of human PC3 cells at 10 uM after 48 hrs by coulter counter method; details: PC-3, 48 h, read-out: GI; outline: as §1
UACC-257 = assay: Growth inhibition of human UACC257 cells at 10 uM after 48 hrs by coulter counter method; details: UACC-257, 48 h, read-out: GI; outline: as §1
786-0 = assay: Growth inhibition of human 786-0 cells at 10 uM after 48 hrs by coulter counter method; details: 786-0, 48 h, read-out: GI; outline: as §1
SK-MEL-28 = assay: Growth inhibition of human SK-MEL-28 cells at 10 uM after 48 hrs by coulter counter method; details: SK-MEL-28, 48 h, read-out: GI; outline: as §1
TK-10 = assay: Growth inhibition of human TK10 cells at 10 uM after 48 hrs by coulter counter method; details: TK-10, 48 h, read-out: GI; outline: as §1
HCT-15 = assay: Growth inhibition of human HCT15 cells at 10 uM after 48 hrs by coulter counter method; details: HCT-15, 48 h, read-out: GI; outline: as §1
SK-MEL-2 = assay: Growth inhibition of human SK-MEL-2 cells at 10 uM after 48 hrs by coulter counter method; details: SK-MEL-2, 48 h, read-out: GI; outline: as §1
MOLT-4 = assay: Growth inhibition of human MOLT4 cells at 10 uM after 48 hrs by coulter counter method; details: MOLT-4, 48 h, read-out: GI; outline: as §1
NCI-H23 = assay: Growth inhibition of human NCI-H23 cells at 10 uM after 48 hrs by coulter counter method; details: NCI-H23, 48 h, read-out: GI; outline: as §1
HT-29 = assay: Growth inhibition of human HT-29 cells at 10 uM after 48 hrs by coulter counter method; details: HT-29, 48 h, read-out: GI; outline: as §1
NCI/ADR-RES = assay: Growth inhibition of human NCI/ADR-RES cells at 10 uM after 48 hrs by coulter counter method; details: read-out: GI; outline: as §1
SN12C = assay: Growth inhibition of human SN12C cells at 10 uM after 48 hrs by coulter counter method; details: read-out: GI; outline: as §1
NCI-H522 = assay: Growth inhibition of human NCI-H522 cells at 10 uM after 48 hrs by coulter counter method; details: NCI-H522, 48 h, read-out: GI; outline: as §1
SF-268 = assay: Growth inhibition of human SF268 cells at 10 uM after 48 hrs by coulter counter method; details: SF-268, 48 h, read-out: GI; outline: as §1

Measured: inhibition of growth at 10 µM

O=C1CN2N=C(c3ccccc3)OC2=N1
20.4%: UO-31
10.9%: A498
14.7%: SF-295
21.2%: CAKI-1
< 10%: all other assays above

O=C1N=C2SC(c3ccccc3)=NN2C1=O
10.8%: NCI-H322M
10.7%: PC-3
15.5%: UACC-257
12.4%: NCI-H522
25.7%: UO-31
12.6%: RPMI-8226
< 10%: all other assays above
